ChEMBL document CHEMBL4406856, “Structure based design, synthesis and in vitro antitumour activity of tiazofurin stereoisomers with nitrogen functions at the C-2' or C-3' positions” (Eur J Med Chem, 2019)
pIC50: −log10 of the molar value. Calls of active or inactive are those of the source. The rule behind the calls is not given here.

How the values were obtained:
K562 [1] = experiment: Potency index, ratio of tiazofurin IC50 to compound IC50 for cytotoxicity against human K562 cells incubated for 72 hrs by MTT assay; format: functional
K562 [2] = experiment: Induction of apoptosis in human K562 cells assessed as 18 kDa Caspase 3 active subunit level incubated for 72 hrs by Western blot analysis (reference value: 100%); format: functional
In short: (§1)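 K562 cells treated for 72 h; Bcl-2, BAX, caspase 3 precursor (32 kDa), caspase 3 active subunit (18 kDa) and PARP (112 and 85 kDa) measured by Western blot and expressed as % of untreated control.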

K562 [3] = experiment: Cell cycle arrest in human K562 cells assessed as accumulation in G2/M phase incubated for 24 hrs by propidium iodide staining based flow cytometry (reference value: 14.29%); format: functional
In short: (§2)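 Exponentially growing K562 cells treated for 24 or 72 h, untreated cells as control; cells stained with propidium iodide and DNA content read by flow cytometry. Phase distribution (subG1, G0/G1, S, G2/M) taken from one-parameter histograms, subG1 scored as hypodiploid, apoptotic cells.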

K562 [4] = experiment: Induction of necrosis in human K562 cells incubated for 24 hrs by annexin V FITC and propidium iodide staining based flow cytometry relative to control; format: functional; set-up: concentration or dose not given beside the values
HL-60 [5] = experiment: Potency index, ratio of doxorubicin IC50 to compound IC50 for cytotoxicity against human HL60 cells incubated for 72 hrs by MTT assay; format: functional
K562 [6] = experiment: Potency index, ratio of doxorubicin IC50 to compound IC50 for cytotoxicity against human K562 cells incubated for 72 hrs by MTT assay; format: functional
K562 [7] = experiment: Induction of apoptosis in human K562 cells assessed as 112 kDa PARP level incubated for 72 hrs by Western blot analysis (reference value: 100%); format: functional; in short: as §1
K562 [8] = experiment: Induction of apoptosis in human K562 cells incubated for 72 hrs by annexin V FITC and propidium iodide staining based flow cytometry relative to control; format: functional; set-up: concentration or dose not given beside the values
In short: (§3)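 K562 cells treated for 72 h, stained with Annexin V-FITC/propidium iodide and analysed by flow cytometry. Apoptotic, necrotic and live fractions scored as percent of gated cells; specific apoptosis and specific necrosis calculated from these counts.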

K562 [9] = experiment: Induction of apoptosis in human K562 cells assessed as Bax level incubated for 72 hrs by Western blot analysis (reference value: 100%); format: functional; in short: as §1
HeLa [10] = experiment: Potency index, ratio of tiazofurin IC50 to compound IC50 for cytotoxicity against human HeLa cells incubated for 72 hrs by MTT assay; format: functional
K562 [11] = experiment: Induction of apoptosis in human K562 cells incubated for 24 hrs by annexin V FITC and propidium iodide staining based flow cytometry relative to control; format: functional; set-up: concentration or dose not given beside the values
K562 [12] = experiment: Cell cycle arrest in human K562 cells assessed as accumulation in S phase incubated for 24 hrs by propidium iodide staining based flow cytometry (reference value: 48.38%); format: functional; in short: as §2
K562 [13] = experiment: Cell cycle arrest in human K562 cells assessed as decrease in cell accumulation at G2/M phase incubated for 72 hrs by propidium iodide staining based flow cytometry relative to tiazofurin; format: functional; in short: as §2
K562 [14] = experiment: Induction of apoptosis in human K562 cells assessed as Bcl2 level incubated for 72 hrs by Western blot analysis (reference value: 100%); format: functional; in short: as §1
HL-60 [15] = experiment: Potency index, ratio of tiazofurin IC50 to compound IC50 for cytotoxicity against human HL60 cells incubated for 72 hrs by MTT assay; format: functional
Raji [16] = experiment: Potency index, ratio of tiazofurin IC50 to compound IC50 for cytotoxicity against human Raji cells incubated for 72 hrs by MTT assay; format: functional
K562 [17] = experiment: Induction of necrosis in human K562 cells incubated for 72 hrs by annexin V FITC and propidium iodide staining based flow cytometry relative to control; format: functional; set-up: concentration or dose not given beside the values; in short: as §3
K562 [18] = experiment: Induction of apoptosis in human K562 cells assessed as reduction in cell membrane integrity at cytotoxic IC50 incubated for 72 hrs by acridine orange and ethidium bromide double staining based fluorescence microscopy; format: functional
K562 [19] = experiment: Genotoxicity in human K562 cells assessed as increase in DNA damage at cytotoxic IC50 incubated for 72 hrs by comet assay; format: toxicity, cell-based; settings: k562, 72 h
In short: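 Modified alkaline comet assay: cells set in agarose on slides, electrophoresed horizontally, stained with ethidium bromide and imaged by fluorescence microscopy. 50 comets scored per sample; mean tail moment used as the DNA-damage measure.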

K562 [20] = experiment: Cell cycle arrest in human K562 cells assessed as accumulation in sub-G1 phase incubated for 24 hrs by propidium iodide staining based flow cytometry (reference value: 1.05%); format: functional; in short: as §2
K562 [21] = experiment: Cell cycle arrest in human K562 cells assessed as accumulation in G2/M phase incubated for 72 hrs by propidium iodide staining based flow cytometry (reference value: 15.45%); format: functional; in short: as §2
K562 [22] = experiment: Induction of apoptosis in human K562 cells assessed as 32 kDa Caspase 3 precursor level incubated for 72 hrs by Western blot analysis (reference value: 100%); format: functional; in short: as §1
K562 [23] = experiment: Cell cycle arrest in human K562 cells assessed as accumulation in S phase incubated for 72 hrs by propidium iodide staining based flow cytometry (reference value: 36.05%); format: functional; in short: as §2
K562 [24] = experiment: Cell cycle arrest in human K562 cells assessed as accumulation in G0/G1 phase incubated for 24 hrs by propidium iodide staining based flow cytometry (reference value: 36.28%); format: functional; in short: as §2
K562 [25] = experiment: Induction of apoptosis in human K562 cells assessed as 85 kDa PARP level incubated for 72 hrs by Western blot analysis (reference value: 100%); format: functional; in short: as §1
K562 [26] = experiment: Cell cycle arrest in human K562 cells assessed as accumulation in SubG1 phase incubated for 72 hrs by propidium iodide staining based flow cytometry (reference value: 3.07%); format: functional; in short: as §2
K562 [27] = experiment: Cell cycle arrest in human K562 cells assessed as accumulation in G0/G1 phase incubated for 72 hrs by propidium iodide staining based flow cytometry (reference value: 45.43%); format: functional; in short: as §2
HT-29 [28] = experiment: Potency index, ratio of tiazofurin IC50 to compound IC50 for cytotoxicity against human HT-29 cells incubated for 72 hrs by MTT assay; format: functional
Jurkat [29] = experiment: Potency index, ratio of doxorubicin IC50 to compound IC50 for cytotoxicity against human Jurkat cells incubated for 72 hrs by MTT assay; format: functional
K562 [30] = experiment: Antiproliferative activity against human K562 cells assessed as reduction in cell growth incubated for 72 hrs by MTT assay; format: functional, cell-based; settings: K562, 72 h
In short: (§4)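 Colorimetric MTT assay on human tumour lines K562 (chronic myeloid leukemia), HL-60 (promyelocytic leukemia), Jurkat (T cell leukemia), Raji (Burkitt's lymphoma), HT-29 (colorectal adenocarcinoma), HeLa (cervix adenocarcinoma) and normal lung fibroblast MRC-5; cells exposed to compounds for 72 h.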

Raji [31] = experiment: Antiproliferative activity against human Raji cells assessed as reduction in cell growth incubated for 72 hrs by MTT assay; format: functional, cell-based; in short: as §4
MRC5 = experiment: Cytotoxicity against human MRC5 cells assessed as reduction in cell viability incubated for 72 hrs by MTT assay; format: cell-based; settings: MRC5, 72 h; in short: as §4
HT-29 [32] = experiment: Antiproliferative activity against human HT-29 cells assessed as reduction in cell growth incubated for 72 hrs by MTT assay; format: functional, cell-based; settings: HT-29, 72 h
In short: (§5)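 Colorimetric MTT assay on human tumour lines K562 (chronic myeloid leukemia), HL-60 (promyelocytic leukemia), Jurkat (T cell leukemia), Raji (Burkitt's lymphoma), HT-29 (colorectal adenocarcinoma), HeLa (cervix adenocarcinoma) and normal lung fibroblast MRC-5; cells exposed to compounds for 72 h. IC50 taken as concentration giving 50% growth inhibition versus untreated control.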

Jurkat [33] = experiment: Antiproliferative activity against human Jurkat cells assessed as reduction in cell growth incubated for 72 hrs by MTT assay; format: functional, cell-based; in short: as §5
HT-29 [34] = experiment: Potency index, ratio of doxorubicin IC50 to compound IC50 for cytotoxicity against human HT-29 cells incubated for 72 hrs by MTT assay; format: functional
HeLa [35] = experiment: Potency index, ratio of doxorubicin IC50 to compound IC50 for cytotoxicity against human HeLa cells incubated for 72 hrs by MTT assay; format: functional
Jurkat [36] = experiment: Potency index, ratio of tiazofurin IC50 to compound IC50 for cytotoxicity against human Jurkat cells incubated for 72 hrs by MTT assay; format: functional
HL-60 [37] = experiment: Antiproliferative activity against human HL60 cells assessed as reduction in cell growth incubated for 72 hrs by MTT assay; format: functional, cell-based; settings: HL-60, 72 h; in short: as §5
HeLa [38] = experiment: Antiproliferative activity against human HeLa cells assessed as reduction in cell growth incubated for 72 hrs by MTT assay; format: functional, cell-based; in short: as §5
Raji [39] = experiment: Potency index, ratio of doxorubicin IC50 to compound IC50 for cytotoxicity against human Raji cells incubated for 72 hrs by MTT assay; format: functional

Compound	Activity (K562 [2]) [%]	Activity (K562 [3]) [%]	Activity (K562 [4]) [%]	Activity (K562 [7]) [%]	Activity (K562 [8]) [%]	Activity (K562 [9]) [%]	Activity (K562 [11]) [%]	Activity (K562 [12]) [%]	fold change (FC) (K562 [13])	Activity (K562 [14]) [%]	Activity (K562 [17]) [%]	Activity (K562 [18])	Activity (K562 [19])	Activity (K562 [20]) [%]	Activity (K562 [21]) [%]	Activity (K562 [22]) [%]	Activity (K562 [23]) [%]	Activity (K562 [24]) [%]	Activity (K562 [25]) [%]	Activity (K562 [26]) [%]	other results
NC(=O)c1csc([C@@H]2O[C@H](CO)[C@H](O)[C@H]2O)n1	230.09	8.45	5.36	665.4	16.69	180.18	11.28	51	2 - 2.4	436.51	21.08	Active	Toxic	2.39	11.6	4433.8	32.94	38.15	552.68	13.6	Ratio IC50 (K562 [1]): 2 - 48; Ratio IC50 (HL-60 [5]): 7; Ratio IC50 (K562 [6]): 2; Ratio IC50 (HeLa [10]): 2 - 48; Ratio IC50 (HL-60 [15]): 2 - 48; Ratio IC50 (Raji [16]): 2 - 48; Activity (K562 [27]): 41.86%
NC(=O)c1csc([C@@H]2O[C@H](CO)[C@H](N)[C@H]2O)n1	172.46	4.72	-0.99	84.76	34.37	240.62	6.35	35.75	2 - 2.4	164.9	20.43	Active	Toxic	3.87	13.77	1465.64	32.99	55.65	104.95	12.78	Ratio IC50 (HT-29 [28]): 11 - 318; Ratio IC50 (K562 [1]): 11 - 318; Ratio IC50 (Jurkat [29]): 5 - 30; pIC50 (K562 [30]): 7.46; Ratio IC50 (K562 [6]): 5 - 30; Ratio IC50 (HeLa [10]): 11 - 318; pIC50 (Raji [31]): 5.41; pIC50 (MRC5): < 4.00; pIC50 (HT-29 [32]): 8.30; pIC50 (Jurkat [33]): 8.44; Ratio IC50 (HT-29 [34]): 5 - 30; Ratio IC50 (HeLa [35]): 5 - 30; Ratio IC50 (Jurkat [36]): 11 - 318; pIC50 (HL-60 [37]): 5.03; pIC50 (HeLa [38]): 7.92; Activity (K562 [27]): 40.45%
CC(=O)N[C@@H]1[C@@H](O)[C@H](c2nc(C(N)=O)cs2)O[C@@H]1CO	87.05	4.47	8.55	336.99	10.14	126.68	27.17	49.42	2 - 2.4	274.16	14.11	Active	Toxic	9.84	13.22	432.96	41.58	36.27	364.31	1.9	Ratio IC50 (Jurkat [29]): 4; pIC50 (K562 [30]): 6.47; pIC50 (Raji [31]): 8.41; pIC50 (MRC5): 4.37; Ratio IC50 (Raji [39]): 764; Ratio IC50 (Raji [16]): 1353 - 1354; pIC50 (HT-29 [32]): 6.59; pIC50 (Jurkat [33]): 8.14; Ratio IC50 (Jurkat [36]): 5; pIC50 (HL-60 [37]): 5.42; pIC50 (HeLa [38]): < 4.00; Activity (K562 [27]): 43.3%
